ChEMBL document CHEMBL4627393, “Discovery of Potent, Selective, and State-Dependent NaV1.7 Inhibitors with Robust Oral Efficacy in Pain Models: Structure-Activity Relationship and Optimization of Chroman and Indane Aryl Sulfonamides” (J Med Chem, 2020)

What was measured:
[1] = Lipophilicity, log D of the compound; assay type: physicochemical; details: octanol/water
[2] = Metabolic stability in mouse liver microsomes assessed as metabolic rate at 1 uM preincubated for 5 mins followed by NADPH addition and measured up to 30 mins by LC/MS-MS analysis; assay type: ADME, Microsome; details: 0.5 h
[3] = Clearance in BALB/c mouse at 1 mg/kg, iv measured upto 24 hrs by LC/MS-MS analysis; assay type: ADME, organism-based; details: in vivo
[4] = AUClast in Sprague-Dawley rat at 10 mg/kg, po measured upto 24 hrs by LC/MS-MS analysis; assay type: ADME, organism-based; design: time < 24 hr, dose 10 mg/kg, route oral; details: in vivo
[5] = Cmax in BALB/c mouse at 1 mg/kg, iv measured upto 24 hrs by LC/MS-MS analysis; assay type: ADME, organism-based; design: dose 1 mg/kg, route intravenous; details: in vivo
[6] = Apparent permeability across apical to basolateral side in human Caco2 cells; assay type: ADME, cell-based; details: Caco-2
[7] = AUClast in Sprague-Dawley rat at 1 mg/kg, iv measured upto 24 hrs by LC/MS-MS analysis; assay type: ADME, organism-based; design: dose 1 mg/kg, time < 24 hr, route intravenous; details: in vivo
[8] = Cmax in Sprague-Dawley rat at 1 mg/kg, iv measured upto 24 hrs by LC/MS-MS analysis; assay type: ADME, organism-based; design: dose 1 mg/kg, route intravenous; details: in vivo
[9] = AUClast in Beagle dog at 1 mg/kg, iv administered as infusion for 15 mins by LC/MS-MS analysis; assay type: ADME, organism-based, Canis lupus familiaris; design: dose 1 mg/kg, time 0 - last, route intravenous; details: in vivo
[10] = Clearance in Beagle dog at 1 mg/kg, iv administered as infusion for 15 mins by LC/MS-MS analysis; assay type: ADME, organism-based, Canis lupus familiaris; details: in vivo
[11] = Cmax in Sprague-Dawley rat at 10 mg/kg, po measured upto 24 hrs by LC/MS-MS analysis; assay type: ADME, organism-based; design: dose 10 mg/kg, route oral; details: in vivo
[12] = Metabolic stability in dog liver microsomes assessed as metabolic rate at 1 uM preincubated for 5 mins followed by NADPH addition and measured up to 30 mins by LC/MS-MS analysis; assay type: ADME, Canis lupus familiaris, Microsome; details: 0.5 h
[13] = Half life in Beagle dog at 1 mg/kg, iv administered as infusion for 15 mins by LC/MS-MS analysis; assay type: ADME, organism-based, Canis lupus familiaris; details: in vivo
[14] = AUClast in BALB/c mouse at 10 mg/kg, po measured upto 24 hrs by LC/MS-MS analysis; assay type: ADME, organism-based; design: dose 10 mg/kg, time < 24 hr, route oral; details: in vivo
[15] = Metabolic stability in human liver microsomes assessed as metabolic rate at 1 uM preincubated for 5 mins followed by NADPH addition and measured up to 30 mins by LC/MS-MS analysis; assay type: ADME, Microsome; details: 0.5 h
[16] = Metabolic stability in monkey liver microsomes assessed as metabolic rate at 1 uM preincubated for 5 mins followed by NADPH addition and measured up to 30 mins by LC/MS-MS analysis; assay type: ADME, Macaca mulatta, Microsome; details: rhesus monkey, 0.5 h
[17] = Clearance in Sprague-Dawley rat at 1 mg/kg, iv measured upto 24 hrs by LC/MS-MS analysis; assay type: ADME, organism-based; details: in vivo
[18] = Cmax in Beagle dog at 1 mg/kg, iv administered as infusion for 15 mins by LC/MS-MS analysis; assay type: ADME, organism-based, Canis lupus familiaris; design: dose 1 mg/kg, route intravenous; details: in vivo
[19] = Half life in Sprague-Dawley rat at 1 mg/kg, iv measured upto 24 hrs by LC/MS-MS analysis; assay type: ADME, organism-based; details: in vivo
[20] = Half life in BALB/c mouse at 1 mg/kg, iv measured upto 24 hrs by LC/MS-MS analysis; assay type: ADME, organism-based; details: in vivo
[21] = Bioavailability in Beagle dog at 1 mg/kg, iv administered as infusion for 15 mins followed by compound washout and subsequent compound dosing at 5 mg/kg, po measured up to 24 hrs by LC/MS-MS analysis; assay type: ADME, organism-based, Canis lupus familiaris; details: in vivo
[22] = Apparent permeability across basolateral to apical side in human Caco2 cells; assay type: ADME, cell-based; details: Caco-2
[23] = Oral bioavailability in Sprague-Dawley rat at 10 mg/kg measured upto 24 hrs by LC/MS-MS analysis; assay type: ADME, organism-based; details: in vivo
Method in brief: (§1)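 Pharmacokinetics were run with an IV dose of 1 mg/kg and a PO dose of 10 mg/kg. Parameters reported were AUClast, Cmax, CL, T1/2, Vss and %F.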

[24] = Cmax in Beagle dog at 1 mg/kg, iv administered as infusion for 15 mins followed by compound washout and subsequent compound dosing at 5 mg/kg, po measured up to 24 hrs by LC/MS-MS analysis; assay type: ADME, organism-based, Canis lupus familiaris; details: in vivo
[25] = Oral bioavailability in BALB/c mouse at 10 mg/kg measured upto 24 hrs by LC/MS-MS analysis; assay type: ADME, organism-based; details: in vivo; method in brief: as §1
[26] = Metabolic stability in rat liver microsomes assessed as metabolic rate at 1 uM preincubated for 5 mins followed by NADPH addition and measured up to 30 mins by LC/MS-MS analysis; assay type: ADME, Microsome; details: 0.5 h
[27] = AUClast in Beagle dog at 1 mg/kg, iv administered as infusion for 15 mins followed by compound washout and subsequent compound dosing at 5 mg/kg, po measured up to 24 hrs by LC/MS-MS analysis; assay type: ADME, organism-based, Canis lupus familiaris; details: in vivo
[28] = Unbound drug concentration in plasma of formalin-induced C57BL/6 mouse model of nociceptive pain at 3 mg/kg, po administered 30 mins before formalin stimulation and measured after 40 mins; assay type: ADME, organism-based; details: in vivo
Method in brief: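 Mice were dosed orally at 3 mg/kg 30 min before formalin challenge. Nociceptive behaviour was scored at 0–5 min (phase I) and 10–40 min (phase II). Plasma was collected at the end of the study, and the unbound drug concentration was determined.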

[29] = Volume of distribution at steady state in Beagle dog at 1 mg/kg, iv administered as infusion for 15 mins by LC/MS-MS analysis; assay type: ADME, organism-based, Canis lupus familiaris; details: in vivo, read-out: Vdss; method in brief: as §1
[30] = Cmax in BALB/c mouse at 10 mg/kg, po measured upto 24 hrs by LC/MS-MS analysis; assay type: ADME, organism-based; design: dose 10 mg/kg, route oral; details: in vivo
[31] = Volume of distribution at steady state in Sprague-Dawley rat at 1 mg/kg, iv measured upto 24 hrs by LC/MS-MS analysis; assay type: ADME, organism-based; details: in vivo, read-out: Vdss
[32] = AUClast in BALB/c mouse at 1 mg/kg, iv measured upto 24 hrs by LC/MS-MS analysis; assay type: ADME, organism-based; design: time < 24 hr, dose 1 mg/kg, route intravenous; details: in vivo
[33] = Volume of distribution at steady state in BALB/c mouse at 1 mg/kg, iv measured upto 24 hrs by LC/MS-MS analysis; assay type: ADME, organism-based; details: in vivo, read-out: Vdss; method in brief: as §1
[34] = Drug concentration in brain of formalin-induced C57BL/6 mouse model of nociceptive pain at 30 mg/kg, po administered 30 mins before formalin stimulation and measured after 40 mins

Row | logD [1] | Drug metabolism [2] | clearance [3] | AUC(0-t) at 24 h [4] | Cmax [5] | Papp A→B [6] | AUC(0-t) at 24 h [7] | Cmax [8] | AUC(0-t) at 0.25 h [9] | clearance [10] | Cmax [11] | Drug metabolism [12] | AUC(0-t) at 24 h [14] | Drug metabolism [15] | half-life [20] | bioavailability [25] | Drug metabolism [26] | Cmax [30] | AUC(0-t) at 24 h [32] | Vd [33] | Compound | other results
1 | 2.8 | – | – | – | – | – | – | – | – | – | – | – | – | – | – | – | – | – | – | – | O=S(=O)(Nc1ncc(F)cn1)c1ccc2c(c1)OCC[C@@H]2c1ccc(C(F)(F)F)cc1N1CCOCC1 | –
2 | 2.9 | – | – | – | – | – | – | – | – | – | – | – | – | – | – | – | – | – | – | – | O=S(=O)(Nc1ncccn1)c1ccc2c(c1)CC[C@@H]2c1ccc(C(F)(F)F)cc1N1CCOCC1 | –
3 | 3.7 | 0 nmol/min/mg | 2.7 mL/min/kg | 114 µM·h | 2 µM | 28 ×10⁻⁶ cm/s | 11 µM·h | 2.2 µM | 59 µM·h | 0.5 mL/min/kg | 13 µM | 0.01 nmol/min/mg | 107 µM·h | 0 nmol/min/mg | 4.2 h | 89% | 0.01 nmol/min/mg | 15 µM | 12 µM·h | 0.9 L/kg | Cn1nccc1-c1cc(C(F)(F)F)ccc1[C@H]1CCOc2cc(S(=O)(=O)Nc3ncccn3)ccc21 | half-life [13]: 7.8 h; Drug metabolism [16]: 0.02 nmol/min/mg; clearance [17]: 3 mL/min/kg; Cmax [18]: 6.9 µM; half-life [19]: 4.2 h; bioavailability [21]: 40%; Papp B→A [22]: 26.8 ×10⁻⁶ cm/s; bioavailability [23]: 100%; Cmax [24]: 10 µM; AUC(0-t) [27]: 117 µM·h; Cp(f) [28]: 0.728 µM; Vd [29]: 0.3 L/kg; Vd [31]: 0.9 L/kg
4 | 3.2 | – | – | – | – | – | – | – | – | – | – | – | – | – | – | – | – | – | – | – | O=S(=O)(Nc1ncccn1)c1ccc2c(c1)CC[C@@H]2c1ccc(C(F)(F)F)cc1-c1ccc(F)nc1 | –
5 | 3.2 | 0.04 nmol/min/mg | 14 mL/min/kg | – | 0.8 µM | – | – | – | – | – | – | – | 19 µM·h | 0.03 nmol/min/mg | 2.8 h | 95% | 0.05 nmol/min/mg | 4.2 µM | 2 µM·h | 2.9 L/kg | O=S(=O)(Nc1nccs1)c1ccc2c(c1)OCC[C@@H]2c1ccc(C(F)(F)F)cc1-c1ccc(F)nc1 | –
6 | 2.7 | 0.16 nmol/min/mg | 2.5 mL/min/kg | 19 µM·h | 2 µM | 37.6 ×10⁻⁶ cm/s | 5.9 µM·h | 2.1 µM | 48 µM·h | 0.5 mL/min/kg | 2.1 µM | 0.02 nmol/min/mg | 62 µM·h | 0.02 nmol/min/mg | 4.3 h | 50% | 0.02 nmol/min/mg | 9.6 µM | 12 µM·h | 0.81 L/kg | O=S(=O)(Nc1ncccn1)c1ccc2c(c1)OCC[C@@H]2c1ccc(C(F)(F)F)cc1N1CCOCC1 | half-life [13]: 11 h; brain concentration at 40 min [34]: < 1 µM; Drug metabolism [16]: 0.03 nmol/min/mg; clearance [17]: 5.1 mL/min/kg; Cmax [18]: 4.9 µM; half-life [19]: 2.8 h; Papp B→A [22]: 25.4 ×10⁻⁶ cm/s; bioavailability [23]: 31%; Vd [29]: 0.5 L/kg; Vd [31]: 1.2 L/kg
